# Measurements reported in ChEMBL document CHEMBL1629705, “PSI-7851, a pronucleotide of beta-D-2'-deoxy-2'-fluoro-2'-C-methyluridine monophosphate, is a potent and pan-genotype inhibitor of hepatitis C virus replication” (Antimicrob Agents Chemother, 2010).
# Activity calls are given as the source filed them. The calls are words filed in the database; no cut-off is given here.
# What was measured:
# [1] = test system: Hepatitis C virus; experiment: Antiviral activity against Hepatitis C virus assessed as clearance of HCV from replicon cells at 1 uM; format: functional, organism-based; settings: Hepacivirus hominis
# Procedure, shortened: (§1)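 ET-lunet replicon cells, 1 × 10^5/well, no G418, with compound at 0.1, 1 or 2 μM (final DMSO 0.5%). Passaged 1:3 or 1:4 every 3–4 days for 3 weeks with fresh compound, then 3 more weeks with 0.25 mg/ml G418 and no inhibitor. HCV RNA by RT-PCR normalized to rRNA (ΔΔCt vs DMSO) at each passage. Crystal violet colony staining at 6 weeks.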
# [2] = test system: Hepatitis C virus; experiment: Antiviral activity against Hepatitis C virus assessed as log reduction in viral RNA at 0.1 uM after 3 weeks; format: functional, Hepacivirus hominis
# Procedure, shortened: (§2)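 ET-lunet replicon cells seeded at 1 × 10^5/well without G418, treated at 0.1, 1 or 2 μM (final DMSO 0.5%). Passaged 1:3–1:4 every 3–4 days for 3 weeks with fresh compound. Then compound withdrawn and cells grown 3 more weeks in 0.25 mg/ml G418. HCV RNA by RT-PCR (ΔΔCt vs rRNA and DMSO controls, log change). Colonies fixed in formaldehyde and stained with crystal violet at 6 weeks.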
# [3] = test system: Hepatitis C virus; experiment: Antiviral activity against Hepatitis C virus assessed as clearance of HCV from replicon cells at 2 uM; format: functional, organism-based; settings: Hepacivirus hominis; procedure, shortened: as §1
# [4] = test system: Hepatitis C virus; experiment: Antiviral activity against Hepatitis C virus assessed as inhibition of viral rebound at 2 uM after 3 weeks in presence of G418; format: functional, organism-based; settings: Hepacivirus hominis; procedure, shortened: as §1
# [5] = test system: Hepatitis C virus; experiment: Antiviral activity against Hepatitis C virus assessed as inhibition of viral rebound at 0.1 uM after 3 weeks in presence of G418; format: functional, organism-based; settings: Hepacivirus hominis; procedure, shortened: as §2
# [6] = test system: Hepatitis C virus; experiment: Antiviral activity against Hepatitis C virus; format: functional, organism-based, Hepacivirus hominis
# [7] = test system: Hepatitis C virus; experiment: Antiviral activity against Hepatitis C virus assessed as inhibition of viral rebound at 1 uM after 3 weeks in presence of G418; format: functional, organism-based; settings: Hepacivirus hominis; procedure, shortened: as §1
# [8] = biological target: T1, DNA polymerase subunit gamma-1 (Homo sapiens, UniProt P54098); experiment: Inhibition of human DNA polymerase gamma assessed as incorporation of [alpha-32P]dCTP up to 1mM preincubated for 30 mins by whatman DE81 paper binding assay
# T1 sequence (P54098 whole entry): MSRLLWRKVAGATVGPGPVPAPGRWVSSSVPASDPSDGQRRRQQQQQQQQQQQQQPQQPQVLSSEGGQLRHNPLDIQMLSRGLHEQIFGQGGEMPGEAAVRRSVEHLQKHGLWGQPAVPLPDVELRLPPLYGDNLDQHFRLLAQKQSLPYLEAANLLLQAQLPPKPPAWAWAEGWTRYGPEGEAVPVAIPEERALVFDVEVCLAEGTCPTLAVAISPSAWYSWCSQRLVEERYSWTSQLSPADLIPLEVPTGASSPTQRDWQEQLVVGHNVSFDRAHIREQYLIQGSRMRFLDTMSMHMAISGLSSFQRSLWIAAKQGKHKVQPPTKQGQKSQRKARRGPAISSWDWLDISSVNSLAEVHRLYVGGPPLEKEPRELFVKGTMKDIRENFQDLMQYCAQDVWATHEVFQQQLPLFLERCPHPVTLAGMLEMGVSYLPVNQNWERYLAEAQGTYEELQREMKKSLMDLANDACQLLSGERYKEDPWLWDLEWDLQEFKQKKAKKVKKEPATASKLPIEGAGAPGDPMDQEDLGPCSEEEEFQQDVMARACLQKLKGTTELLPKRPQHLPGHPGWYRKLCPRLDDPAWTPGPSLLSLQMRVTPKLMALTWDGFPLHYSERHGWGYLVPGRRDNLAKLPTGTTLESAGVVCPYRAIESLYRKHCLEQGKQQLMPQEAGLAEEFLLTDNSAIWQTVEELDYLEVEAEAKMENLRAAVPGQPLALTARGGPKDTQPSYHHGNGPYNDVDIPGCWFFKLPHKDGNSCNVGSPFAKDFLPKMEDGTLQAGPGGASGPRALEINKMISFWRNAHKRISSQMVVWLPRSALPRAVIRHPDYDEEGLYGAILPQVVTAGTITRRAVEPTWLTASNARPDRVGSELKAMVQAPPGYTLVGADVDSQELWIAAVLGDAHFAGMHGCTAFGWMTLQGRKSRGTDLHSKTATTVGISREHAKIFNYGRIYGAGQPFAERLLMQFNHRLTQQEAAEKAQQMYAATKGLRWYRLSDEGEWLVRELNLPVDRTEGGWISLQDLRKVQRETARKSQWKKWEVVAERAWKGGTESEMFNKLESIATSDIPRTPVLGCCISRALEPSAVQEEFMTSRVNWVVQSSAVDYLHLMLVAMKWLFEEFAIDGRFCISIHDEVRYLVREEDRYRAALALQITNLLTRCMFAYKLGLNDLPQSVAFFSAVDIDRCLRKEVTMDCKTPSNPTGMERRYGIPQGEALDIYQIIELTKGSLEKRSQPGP
# Procedure, shortened: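 Human DNA polymerase α (20 μg/ml) or γ (50 μg/ml) in 50 mM Tris pH 7.5, 50 mM NaCl, activated calf thymus DNA, 20 μM each dNTP, [α-32P]dCTP, 5 mM MgCl2. Nucleotide inhibitor up to 1 mM. 37°C, quenched with EDTA at 30 min. Product measured by DE81 paper binding; IC50 by nonlinear fit.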
# [9] = biological target: DNA polymerase beta (Homo sapiens, UniProt P06746); experiment: Inhibition of human DNA polymerase beta assessed as incorporation of [alpha-32P]dCTP up to 1mM preincubated for 30 mins by whatman DE81 paper binding assay
# Procedure, shortened: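 Human DNA polymerase β at 18 μg/ml final, in 50 mM Tris pH 7.5, 50 mM NaCl, 5 mM MgCl2, activated calf thymus DNA and 20 μM each dNTP with [α-32P]dCTP. Triphosphate up to 1 mM. 37°C, stopped at 30 min with EDTA. Products quantified by DE81 paper binding; IC50 by nonlinear fit.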
# [10] = test system: Hepatitis C virus; experiment: Selectivity ratio of EC90 for Hepatitis C virus harboring NS5B polymerase S96T mutant gene to EC90 for HCV harboring wild type NS5B polymerase; format: functional, Hepacivirus hominis
# [11] = test system: Hepatitis C virus; experiment: Antiviral activity against Hepatitis C virus harboring wild-type NS5B infected in human lunet cells by luciferase-based replicon assay; format: functional, Hepacivirus hominis
# Procedure, shortened: (§3)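 ET-lunet cells with the ET genotype 1b replicon, wild-type or S96T/N142T (ET replicon with these mutations electroporated into Lunet cells, selected in 0.2 mg/ml G418). 3,000 cells/well, 4 days with serially diluted compound. Firefly luciferase luminescence read-out; EC90 from dose–response.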
# [12] = test system: Hepatitis C virus; experiment: Antiviral activity against Hepatitis C virus harboring NS5B polymerase S282T mutant gene infected in human HuH7 cells by luciferase-based replicon assay; format: functional, Hepacivirus hominis; settings: Huh-7
# [13] = test system: Hepatitis C virus; experiment: Antiviral activity against Hepatitis C virus harboring NS5B polymerase S96T mutant gene infected in human lunet cells by luciferase-based replicon assay; format: functional, Hepacivirus hominis; procedure, shortened: as §3
# [14] = test system: Hepatitis C virus; experiment: Antiviral activity against Hepatitis C virus harboring wild-type NS5B infected in human HuH7 cells by luciferase-based replicon assay; format: functional, Hepacivirus hominis; settings: Huh-7
# [15] = test system: Hepatitis C virus; experiment: Antiviral activity against Hepatitis C virus harboring NS5B polymerase S96T/N142T mutant gene infected in human […] cells by luciferase-based replicon assay; format: functional, Hepacivirus hominis; procedure, shortened: as §3
# [16] = test system: Hepatitis C virus; experiment: Selectivity ratio of EC90 for Hepatitis C virus harboring NS5B polymerase S282T mutant gene to EC90 for Hepatitis C virus harboring wild-type NS5B polymerase; format: functional, Hepacivirus hominis
# Procedure, shortened: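 Clone A genotype 1b (Con1) replicon cells, wild-type or S282T mutant (selected with 2′-C-methyladenosine). 1,500 cells/well, 4 days with serially diluted compound. HCV RNA by real-time RT-PCR; EC90 from dose–response.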
# [17] = biological target: T2, DNA-directed RNA polymerase II subunit RPB1 (Homo sapiens, UniProt P24928); experiment: Inhibition of human RNA polymerase 2 assessed as synthesis of RNA products at 500 uM
# Procedure, shortened: (§4)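 In vitro transcription by HeLa nuclear extract from CMV immediate-early promoter DNA. Mix: 400 μM ATP, CTP and UTP, 16 μM GTP, [α-32P]GTP, 3 mM MgCl2, in 20 mM HEPES pH 7.9 buffer with KCl, EDTA, DTT and glycerol. Inhibitor up to 1 mM. 30°C for 60 min. RNA purified, run on 6% sequencing gel and quantified by phosphorimager.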
# [18] = biological target: T2, DNA-directed RNA polymerase II subunit RPB1; experiment: Inhibition of human RNA polymerase 2 assessed as synthesis of RNA products at 1 uM; procedure, shortened: as §4
# [19] = biological target: T2, DNA-directed RNA polymerase II subunit RPB1; experiment: Inhibition of human RNA polymerase 2; procedure, shortened: as §4
# [20] = test system: Hepatitis C virus; experiment: Antiviral activity against Hepatitis C virus isolate Con1 infected in human HuH-7 cells assessed as inhibition of viral RNA replication after 4 days by luciferase reporter gene assay; format: functional, Hepacivirus hominis; settings: Con1, Huh-7, 96 h
# Procedure, shortened: (§5)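 Genotype 1b Con1 subgenomic replicon cells (ET-lunet, 3,000 cells/well, firefly luciferase ET replicon; clone A, 1,500 cells/well) incubated 4 days with serially diluted compound. Replication read by luciferase luminescence and/or real-time RT-PCR.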
# [21] = test system: Hepatitis C virus; experiment: Antiviral activity against Hepatitis C virus Con1 infected in human lunet cells assessed as inhibition of viral RNA replication after 4 days by luciferase reporter gene assay; format: functional, organism-based, Hepacivirus hominis; settings: 96 h; procedure, shortened: as §5
smiles,measurement,setting,value
CC(C)CCn1c(=O)c(C2=NS(=O)(=O)c3cc(N(C)S(C)(=O)=O)ccc3N2)c(O)c2cccn21,Activity,[1],inactive
same,FC,[2],0.69
same,Activity,[3],inactive
same,Activity,[4],Active
same,Activity,[5],inactive
same,EC50,[6],0.11 µM
same,Activity,[7],inactive
C[C@@]1(CO)[C@H](O)CC[C@@]2(C)[C@H]1CC[C@H]1C[C@@H]3C[C@@]12CC[C@]3(O)CO [APHIDICOLIN],IC50,[8],> 100 µM
same,IC50,[9],> 100 µM
[N-]=[N+]=N[C@]1(CO)O[C@@H](n2ccc(N)nc2=O)[C@H](O)[C@@H]1O [4'-AZIDOCYTIDINE],Selectivity ratio,[10],4.7
same,EC90,[11],17 µM
same,EC90,[12],24.9 µM
same,EC90,[13],80.1 µM
same,EC90,[14],18.6 µM
same,EC90,[15],80.1 µM
same,Selectivity ratio,[16],1.3
Nc1ccn([C@@H]2O[C@H](COP(=O)(O)OP(=O)(O)OP(=O)(O)O)C[C@H]2O)c(=O)n1,inhibition,[17],67%
same,inhibition,[18],Active
same,IC50,[19],> 500 µM
C[C@@]1(F)[C@H](O)[C@@H](CO)O[C@H]1n1ccc(N)nc1=O,EC90,[20],0.45 µM
same,EC50,[21],0.075 µM
same,EC90,[21],0.52 µM
